According to ChEMBL document CHEMBL4402517, “Rational modification of Mannich base-type derivatives as novel antichagasic compounds: Synthesis, in vitro and in vivo evaluation” (Bioorg Med Chem, 2019):
pIC50: −log10 of the molar value. Active and inactive are the calls of the source. No cut-off for these calls is given here.

Assays:
[1] = system: Trypanosoma cruzi; test: Antitrypanosomal activity against Trypanosoma cruzi MHOM/Pe/2011/Arequipa;DTU 5 epimastigote assessed as effect on glycerol excretion at IC50 after 72 hrs by H NMR method relative to control; assay type: functional, organism-based
How it was run: (§1)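 Cells were spun at 800 × g for 10 min and culture supernatants analysed by 1H NMR. Catabolite peaks were expressed as % variation versus untreated parasites.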

[2] = system: Trypanosoma cruzi; test: Antitrypanosomal activity against Trypanosoma cruzi MHOM/Pe/2011/Arequipa;DTU 5 epimastigote assessed as depolarization of mitochondrial membrane at IC50 measured after 72 hrs by rhodamine 123 and acridine orange staining based flow cytometry relative to control; assay type: functional
How it was run: (§2)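 They were stained with rhodamine 123 or acridine orange and analysed by flow cytometry. Index of variation = (TM−CM)/CM, from median fluorescence of treated (TM) and untreated (CM) parasites.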

[3] = system: Trypanosoma cruzi; test: (§3) Antitrypanosomal activity against Trypanosoma cruzi MHOM/Pe/2011/Arequipa;DTU 5 bloodstream trypomastigote infected in BALB/c mouse assessed as parasite-free brain in acute phase at 20 mg/kg/day, po administered for 5 consecutive days starting from day 8 post infection followed by cyclophosphamide induced immunosuppression on day 80 post infection measured after day 100 post infection by PCR method relative to control; assay type: functional
How it was run: (§4)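 Female BALB/c mice (10–12 weeks, three per group) were infected i.p. with 5 × 10^5 Arequipa bloodstream trypomastigotes. Dosing was oral, 20 mg/kg/day for 5 days, as a suspension in 5% DMSO/0.5% HPMC. Cyclophosphamide 200 mg/kg i.p. was given at day 80 pi. At necropsy (day 100) tissues were tested by PCR on the splice leader region (primers TC/TC1, 300 bp). Scored as x/3 mice positive.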

[4] = system: Trypanosoma cruzi; test: Antitrypanosomal activity against Trypanosoma cruzi MHOM/Pe/2011/Arequipa;DTU 5 epimastigote assessed as change in RNA level at IC50 measured after 72 hrs by acridine orange staining based flow cytometry relative to control; assay type: functional; how it was run: as §2
[5] = Toxicity in BALB/c mouse infected with Trypanosoma cruzi MHOM/Pe/2011/Arequipa;DTU 5 bloodstream trypomastigote assessed as decrease in serum creatine kinase muscle to brain ratio level in acute phase at 20 mg/kg/day, po administered for 5 consecutive days starting from day 8 post infection and measured at day 14 post infection by biochemical analysis relative to control; assay type: organism-based; set-up: scale not given: the % may be the effect or the level left; conditions: in vivo
How it was run: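 Female BALB/c mice (10–12 weeks, 14–20 g; groups of three) were infected i.p. with 5 × 10^5 Arequipa bloodstream trypomastigotes. Dosing was oral at 20 mg/kg/day for 5 days, from day 8 pi (acute) or day 70 pi (chronic), as a 2 mg/ml suspension in 5% DMSO/0.5% HPMC; controls received vehicle. Cyclophosphamide 200 mg/kg i.p. was given at day 80 pi. Serum was collected 2 days post-treatment and at necropsy by cardiac puncture and compared with infected untreated controls.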

[6] = Selectivity index, ratio of IC50 for African green monkey Vero cells to IC50 for Trypanosoma cruzi MHOM/Pe/2011/Arequipa; DTU 5 trypomastigote forms; assay type: toxicity; conditions: read-out: Selectivity Index
How it was run: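 Bloodstream trypomastigotes were taken from BALB/c mice by cardiac puncture and diluted in RPMI with 10% FBS at 2 × 10^6/mL. They were incubated with 3.1–50.0 µM for 24 h at 37 °C in 5% CO2 and counted in a Neubauer chamber. Triplicate, at least three experiments; nonlinear regression.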

[7] = system: Trypanosoma cruzi; test: as §3, with “heart” for “brain”; assay type: functional; how it was run: as §4
[8] = Selectivity index, ratio of IC50 for African green monkey Vero cells to IC50 for Trypanosoma cruzi IRHOD/CO/2008/SN3;DTU 1 amastigote forms; assay type: toxicity; conditions: read-out: Selectivity Index
How it was run: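 Vero cells (1 × 10^4/well) were infected with trypomastigotes at MOI 10:1 for 24 h and washed with PBS. They were then exposed to 3.1–50 µM for 72 h at 37 °C in 5% CO2, and amastigotes were counted after Giemsa staining. Triplicates in two determinations; nonlinear regression.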

[9] = system: Trypanosoma cruzi; test: as §3, with “brain in chronic phase at” for “brain in acute phase at”, “from day 70 post infection” for “from day 8 post infection”; assay type: functional; how it was run: as §4
[10] = system: Trypanosoma cruzi; test: Antitrypanosomal activity against Trypanosoma cruzi MHOM/Pe/2011/Arequipa;DTU 5 amastigote forms measured after 72 hrs by Giemsa staining based assay; assay type: functional, organism-based; conditions: MHOM/Pe/2011/Arequipa;DTU 5, 72 h
How it was run: (§5)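 Vero cells (1 × 10^4/well, on coverslips) left to adhere 24 h at 37 °C, 5% CO2, then infected with trypomastigotes at MOI 10:1 for 24 h. Free parasites were removed by three PBS washes. Compounds at 3.1, 6.25, 12.5, 25 and 50 µM were incubated 72 h, and amastigotes were counted after Giemsa staining. Triplicates, two separate experiments; IC50 by nonlinear regression.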

[11] = system: Trypanosoma cruzi; test: Antitrypanosomal activity against Trypanosoma cruzi TINF/CH/1956/Tulahuen;DTU 6 amastigote forms measured after 72 hrs by Giemsa staining based assay; assay type: functional, organism-based; conditions: TINF/CH/1956/Tulahuen;DTU 6, 72 h; how it was run: as §5
[12] = system: Trypanosoma cruzi; test: Antitrypanosomal activity against Trypanosoma cruzi TINF/CH/1956/Tulahuen;DTU 6 epimastigotes measured after 72 hrs by Neubauer hemocytometer; assay type: functional, organism-based; conditions: TINF/CH/1956/Tulahuen;DTU 6, 72 h
[13] = system: Vero; test: Cytotoxicity against African green monkey Vero cells measured after 72 hrs by MTT assay; assay type: cell-based; conditions: Chlorocebus sabaeus
How it was run: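 Log-phase Vero cells (0.8 × 10^4/well) in RPMI-1640 + 10% heat-inactivated FBS at 37 °C, 5% CO2 were exposed 72 h to serial dilutions (10.0–200.0 µM; stocks in DMSO). MTT was then added for 4 h and absorbance read. Quadruplicates, three experiments; IC50 by nonlinear regression.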

[14] = system: Trypanosoma cruzi; test: as §3, with “trypomastigotes” for “trypomastigote”, “stomach” for “brain”; assay type: functional; how it was run: as §4
[15] = system: Trypanosoma cruzi; test: Antitrypanosomal activity against Trypanosoma cruzi MHOM/Pe/2011/Arequipa;DTU 5 bloodstream trypomastigotes infected in BALB/c mouse assessed as reduction in serum Ig-G level in chronic phase at 20 mg/kg/day, po administered for 5 consecutive days starting from day 70 post infection followed by cyclophosphamide induced immunosuppression on day 80 post infection and measured at day 100 post infection by ELISA; assay type: functional, organism-based
How it was run: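 Sera came from infected BALB/c mice (three per group) dosed orally at 20 mg/kg/day for 5 days. Sampling points: 2 days after treatment, the day before immunosuppression (acute only) and necropsy day. Anti-T. cruzi IgG was measured by indirect ELISA using parasite Fe-SOD as antigen, read as OD at 492 nm.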

[16] = system: Trypanosoma cruzi; test: as §3, with “adipose tissue” for “brain”; assay type: functional; how it was run: as §4
[17] = system: Trypanosoma cruzi; test: Antitrypanosomal activity against Trypanosoma cruzi MHOM/Pe/2011/Arequipa;DTU 5 epimastigote assessed as effect on acetate excretion at IC50 after 72 hrs by H NMR method relative to control; assay type: functional, organism-based; how it was run: as §1
[18] = system: Trypanosoma cruzi; test: as §3, with “as parasite-free oesophagus in chronic” for “as parasite-free brain in acute”, “oesophagus in chronic phase at” for “brain in acute phase at”, “from day 70 post infection” for “from day 8 post infection”; assay type: functional; how it was run: as §4
[19] = system: Trypanosoma cruzi; test: Antitrypanosomal activity against Trypanosoma cruzi MHOM/Pe/2011/Arequipa;DTU 5 epimastigote assessed as effect on L-alanine excretion at IC50 after 72 hrs by H NMR method relative to control; assay type: functional, organism-based; how it was run: as §1

O=C(CCN1CCN(c2ccc(Cl)cc2)CC1)c1ccc(O)cc1
Activity [1]: Active | Activity [2]: 67.6% | Activity [3]: 50% | Activity [4]: -5.1% | Activity [5]: <= 30% | selectivity ratio [6]: 141 | Activity [7]: 50% | selectivity ratio [8]: 23.2 | Activity [9]: 63% | pIC50 [10]: 5.29 | pIC50 [11]: 5.52 | pIC50 [12]: 4.97 | pIC50 [13]: 3.98 | Activity [14]: 50% | Activity [15]: Active | Activity [16]: 50% | Activity [17]: Active | Activity [18]: 63% | Activity [19]: Active

O=C(Cn1ccnc1[N+](=O)[O-])NCc1ccccc1 [BENZNIDAZOLE]
Activity [1]: Active | Activity [2]: 15.2% | Activity [3]: 25% | Activity [4]: -4.7% | Activity [5]: <= 30% | selectivity ratio [6]: > 32.5 | Activity [7]: 25% | selectivity ratio [8]: > 45.6 | Activity [9]: 38% | pIC50 [10]: 5.52 | pIC50 [11]: 5.41 | pIC50 [12]: 4.60 | pIC50 [13]: < 3.70 | Activity [14]: 25% | Activity [15]: Active | Activity [16]: 25% | Activity [17]: Active | Activity [18]: 38% | Activity [19]: Active

O=C(CCN1CCN(c2ccc(C(F)(F)F)cc2)CC1)c1ccc(O)cc1
Activity [1]: Active | Activity [2]: 54.4% | Activity [3]: 13% | Activity [4]: -4.2% | Activity [5]: <= 30% | selectivity ratio [6]: 123 | Activity [7]: 13% | selectivity ratio [8]: 16.2 | Activity [9]: 50% | pIC50 [10]: 5.21 | pIC50 [11]: 5.41 | pIC50 [12]: 4.83 | pIC50 [13]: 3.97 | Activity [14]: 13% | Activity [15]: Active | Activity [16]: 13% | Activity [17]: Active | Activity [18]: 50% | Activity [19]: Active
